Assay results published in ChEMBL document CHEMBL4152188, “Design, synthesis and biological evaluation of C(4) substituted monobactams as antibacterial agents against multidrug-resistant Gram-negative bacteria” (Eur J Med Chem, 2018).
Values after ≈ are worked out from the molar mass of the structure shown.

Assays:
Escherichia coli [1] = experiment: Antibacterial activity against extended-spectrum beta-lactamase producing Escherichia coli isolate 212648 after 18 hrs by CLSI broth microdilution method; format: functional; settings: isolate 212648, 18 h
[2] = Intrinsic clearance in human liver microsomes assessed per g protein at 0.1 uM pre-incubated with compound followed by NADPH addition and measured after 60 mins by LC-MS/MS analysis; format: ADME, microsome; settings: 1 h
How it was run: (§1)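 Liver microsomes, 0.33 mg/mL microsomal protein, with an NADP+-regenerating system. Test article at 0.1 µM, incubated at 37°C. Samples were taken at 0, 7, 17, 30 and 60 min, and parent compound was measured by MS. Half-life, intrinsic clearance (ml/min/g protein) and MF (%) are derived from parent loss.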

[3] = Intrinsic clearance in mouse liver microsomes assessed per g protein at 0.1 uM pre-incubated with compound followed by NADPH addition and measured after 60 mins by LC-MS/MS analysis; format: ADME, microsome; settings: 1 h; how it was run: as §1
Escherichia coli [4] = experiment: Antibacterial activity against Escherichia coli isolate 210737 after 18 hrs in presence of BPL by CLSI broth microdilution method; format: functional; settings: isolate 210737, 18 h
How it was run: (§2)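 CLSI broth microdilution against clinical isolates (ESBL E. coli, KPC-2 MDR K. pneumoniae, IMP-4 MDR P. aeruginosa; five per species). Iron limitation: Mueller-Hinton broth supplemented with 16 mg/liter 2,2'-bipyridyl to complex iron and induce iron uptake systems. Read-out: MIC.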

Escherichia coli [5] = experiment: Antibacterial activity against extended-spectrum beta-lactamase producing Escherichia coli isolate 212648 after 18 hrs in presence of BPL by CLSI broth microdilution method; format: functional; settings: isolate 212648, 18 h; how it was run: as §2
Klebsiella pneumoniae [6] = experiment: Selectivity index, ratio of MIC for against KPC-2 producing Klebsiella pneumoniae isolate 212423 to MIC for against KPC-2 producing Klebsiella pneumoniae isolate 212423 in presence of BPL; format: functional
Klebsiella pneumoniae [7] = experiment: Selectivity index, ratio of MIC for against KPC-2 producing Klebsiella pneumoniae isolate 209632 to MIC for against KPC-2 producing Klebsiella pneumoniae isolate 209632 in presence of BPL; format: functional
Klebsiella pneumoniae [8] = experiment: Antibacterial activity against KPC-2 producing Klebsiella pneumoniae isolate 209735 after 18 hrs in presence of BPL by CLSI broth microdilution method; format: functional; settings: isolate 209735, 18 h; how it was run: as §2
Klebsiella pneumoniae [9] = experiment: Selectivity index, ratio of MIC for against KPC-2 producing Klebsiella pneumoniae isolate 209735 to MIC for against KPC-2 producing Klebsiella pneumoniae isolate 209735 in presence of BPL; format: functional
Klebsiella pneumoniae [10] = experiment: Antibacterial activity against KPC-2 producing Klebsiella pneumoniae isolate 212229 after 18 hrs by CLSI broth microdilution method; format: functional; settings: isolate 212229, 18 h
Klebsiella pneumoniae [11] = experiment: Selectivity index, ratio of MIC for against KPC-2 producing Klebsiella pneumoniae isolate 212229 to MIC for against KPC-2 producing Klebsiella pneumoniae isolate 212229 in presence of BPL; format: functional
Pseudomonas aeruginosa [12] = experiment: Antibacterial activity against IMP-4 producing Pseudomonas aeruginosa isolate 212886 after 18 hrs by CLSI broth microdilution method; format: functional; settings: isolate 212886, 18 h
Pseudomonas aeruginosa [13] = experiment: Antibacterial activity against IMP-4 producing Pseudomonas aeruginosa isolate 212886 after 18 hrs in presence of BPL by CLSI broth microdilution method; format: functional; settings: isolate 212886, 18 h; how it was run: as §2
Pseudomonas aeruginosa [14] = experiment: Antibacterial activity against IMP-4 producing Pseudomonas aeruginosa isolate 208247 after 18 hrs by CLSI broth microdilution method; format: functional; settings: isolate 208247, 18 h
Pseudomonas aeruginosa [15] = experiment: Antibacterial activity against IMP-4 producing Pseudomonas aeruginosa isolate 209321 after 18 hrs by CLSI broth microdilution method; format: functional; settings: isolate 209321, 18 h

| MIC (Escherichia coli [1]) [µg/mL] | CLint [2] [mL/min/g] | CLint [3] [mL/min/g] | MIC (Escherichia coli [4]) [µg/mL] | MIC (Escherichia coli [5]) [µg/mL] | MIC (Klebsiella pneumoniae [8]) [µg/mL] | MIC (Klebsiella pneumoniae [10]) [µg/mL] | MIC (Pseudomonas aeruginosa [12]) [µg/mL] | MIC (Pseudomonas aeruginosa [13]) [µg/mL] | MIC (Pseudomonas aeruginosa [14]) [µg/mL] | MIC (Pseudomonas aeruginosa [15]) [µg/mL] | Compound | Selectivity Index (Klebsiella pneumoniae [6]) | Selectivity Index (Klebsiella pneumoniae [7]) | Selectivity Index (Klebsiella pneumoniae [9]) | Selectivity Index (Klebsiella pneumoniae [11]) |
| --- | --- | --- | --- | --- | --- | --- | --- | --- | --- | --- | --- | --- | --- | --- | --- |
| 16 (≈ 20.9 µM) | 26.2 | 27.1 | 8 | 8 | 0.25 | 2 (≈ 2.61 µM) | 4 (≈ 5.22 µM) | 1 | 4 (≈ 5.22 µM) | 8 (≈ 10.4 µM) | CC(C)C(O/N=C(\C(=O)N[C@@H]1C(=O)N(S(=O)(=O)O)[C@@H]1Cn1cc(COCc2cc(=O)c(O)cn2O)nn1)c1csc(N)n1)c1cc(=O)c(O)cn1O (stereo not given in full) | 8 | 8 | 8 | 8 |
| 1 (≈ 1.75 µM) | 7.76 | 5.59 | 0.06 | 0.5 | 0.25 | 1 (≈ 1.75 µM) | 16 (≈ 28 µM) | 8 | 16 (≈ 28 µM) | 8 (≈ 14 µM) | CC(C)C(O/N=C(\C(=O)N[C@@H]1C(=O)N(S(=O)(=O)O)C12CCCC2)c1csc(N)n1)c1cc(=O)c(O)cn1O (stereo not given in full) | 4 | 8 | 8 | 8 |
| 1 (≈ 1.7 µM) | 11.9 | 3.41 | 0.25 | 0.25 | 8 | 1 (≈ 1.7 µM) | 4 (≈ 6.78 µM) | 4 | 4 (≈ 6.78 µM) | 8 (≈ 13.6 µM) | CC(C)C(O/N=C(\C(=O)N[C@@H]1C(=O)N(S(=O)(=O)O)[C@@H]1COC(N)=O)c1csc(N)n1)c1cc(=O)c(O)cn1O (stereo not given in full) | 2 | 4 | 4 | 4 |
| 1 (≈ 1.77 µM) | 11.1 | 29 | 0.25 | 0.25 | 8 | 0.5 (≈ 0.885 µM) | 8 (≈ 14.2 µM) | 8 | 8 (≈ 14.2 µM) | 8 (≈ 14.2 µM) | CC(C)C(O/N=C(\C(=O)N[C@@H]1C(=O)N(S(=O)(=O)O)[C@@H]1CCl)c1csc(N)n1)c1cc(=O)c(O)cn1O (stereo not given in full) | 1 | 1 | 4 | 2 |
